Measurements gathered from unrelated publications.
Target: Protein kinase C epsilon type (PRKCE, Homo sapiens, UniProt Q02156)
Residues used in one study (Q02156 1-737): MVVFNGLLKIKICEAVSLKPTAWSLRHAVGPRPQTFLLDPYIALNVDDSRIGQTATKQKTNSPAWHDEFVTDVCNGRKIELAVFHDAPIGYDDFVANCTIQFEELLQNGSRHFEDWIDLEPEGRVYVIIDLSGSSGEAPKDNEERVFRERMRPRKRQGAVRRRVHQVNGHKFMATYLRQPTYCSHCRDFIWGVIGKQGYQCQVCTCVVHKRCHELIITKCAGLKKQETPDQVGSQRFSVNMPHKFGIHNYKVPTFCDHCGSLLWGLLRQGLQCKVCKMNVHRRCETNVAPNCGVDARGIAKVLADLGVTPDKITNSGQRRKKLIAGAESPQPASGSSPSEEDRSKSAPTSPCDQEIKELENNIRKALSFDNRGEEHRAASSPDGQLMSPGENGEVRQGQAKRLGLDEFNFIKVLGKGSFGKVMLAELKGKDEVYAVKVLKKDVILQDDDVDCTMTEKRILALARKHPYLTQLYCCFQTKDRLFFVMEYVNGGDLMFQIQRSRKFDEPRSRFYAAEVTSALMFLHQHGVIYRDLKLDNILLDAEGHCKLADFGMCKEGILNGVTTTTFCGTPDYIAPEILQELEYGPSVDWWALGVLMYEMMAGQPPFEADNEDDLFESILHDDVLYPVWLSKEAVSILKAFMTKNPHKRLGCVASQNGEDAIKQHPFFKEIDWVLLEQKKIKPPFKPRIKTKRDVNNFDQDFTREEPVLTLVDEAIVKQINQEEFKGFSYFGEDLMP

With FC(F)(F)Oc1cccc(-c2cnc3ccc(-c4ccncc4)nn23)c1 the remaining binding was 62% (cell-free assay; competition with immobilised ligand; 5 µM).
For O=C(c1ccc(Nc2ncc(Cl)c(-c3ccc(Cl)s3)n2)cc1)N1CCC(N2CCCC2)CC1, the remaining binding was 45% (binding; competition with immobilised ligand; 1 µM).
With CSc1cccnc1N1CCN(Cc2nc3ccccc3[nH]2)CC1 the remaining binding was 77% (cell-free assay; competition with immobilised ligand; 1 µM).
Cc1cnc(Nc2ccc(C(=O)N3CCC(N4CCCC4)CC3)cc2)nc1-c1cc2ccccc2s1 has a remaining binding of 26% (binding; competition with immobilised ligand; 1 µM).
N#Cc1ccccc1CSc1nnc2c(n1)[nH]c1ccccc12 has a remaining binding of 100% (binding; competition with immobilised ligand; 10 µM).
CN(C)c1nccc(-c2cnc3ncccn23)n1 has a remaining binding of 100% (binding; 1 µM).
For CN(C)C(=O)Cn1cc(-c2nc(C3(c4ccc(-c5cnc(N)nc5)cc4)CC3)no2)cn1, the remaining binding was 90% (cell-free assay; competition with immobilised ligand; 1 µM).
With Cc1cnn2ncc(-c3ccnc(N(C)C)n3)c2c1 the remaining binding was 100% (binding; 1 µM).
With O=C(NCC1CCOCC1)c1n[nH]cc1NC(=O)c1c(F)cccc1F the remaining binding was 87% (binding; competition with immobilised ligand; 1 µM).
C[C@@H]1CN(c2ccc3ncc(-c4ccc5[nH]nc(C6CC6)c5c4)n3n2)C[C@H](C)O1 has a remaining binding of 86% (binding; competition with immobilised ligand; 50 nM).
COc1cc(-c2cn(C3CCc4ccccc4N(CC(F)(F)F)C3=O)nn2)ccc1-n1ccc(C)n1 (stereo not shown) gave a remaining binding of 100% (cell-free assay; competition with immobilised ligand; 1 µM).
The remaining binding of COc1cnc(Nc2cccc(S(N)(=O)=O)c2)nc1N1CCN(c2ccccc2)C(=O)C1 is reported as 100% (binding; competition with immobilised ligand; 1 µM).
For COc1ncc2cc3ccccc3nc2c1C#N, the remaining binding was 89% (cell-free assay; competition with immobilised ligand; 5 µM).
The remaining binding of C[C@H]1CCN(c2nccc(-c3cnn4ncccc34)n2)C1 is reported as 100% (binding; 1 µM).
COc1ccc2c(O[C@@H]3C[C@H]4C(=O)N[C@]5(C(=O)O)CC5/C=C\CCCCC[C@H](NC(=O)OC5CCCC5)C(=O)N4C3)cc(-c3csc(NC(=O)C(C)C)n3)nc2c1C (stereo partly shown) gave a remaining binding of 58% (cell-free assay; competition with immobilised ligand; 1 µM).
CC1CCCN1c1nccc(-c2cnn3ncccc23)n1 (stereo not shown) has a remaining binding of 100% (binding; 1 µM).
With CCN1CCN(Cc2ccc(C(=O)Nc3ccc(C)c(Oc4ccc5c(c4)CC(=O)N5)c3)cc2C(F)(F)F)CC1 the remaining binding was 100% (binding; competition with immobilised ligand; 1 µM).
With COc1ccnn2ncc(-c3ccnc(N(C)C)n3)c12 the remaining binding was 100% (binding; 1 µM).
The remaining binding of Cn1nc(C(=O)NCc2ccc(C(=O)O)cc2)cc1-c1ccc2[nH]ccc2c1 is reported as 64% (cell-free assay; competition with immobilised ligand; 0.1 µM).
O=C(NCCCN1CCOCC1)c1ccc(Nc2ncc(Cl)c(-c3ccc(Cl)s3)n2)cc1 has a remaining binding of 67% (binding; competition with immobilised ligand; 1 µM).
For CN(C)c1ncc(F)c(-c2cnn3ncccc23)n1, the remaining binding was 95% (binding; 1 µM).
CCC(=N\O)/C(C)=C/c1ccc(F)cc1 gave a remaining binding of 76% (cell-free assay; competition with immobilised ligand; 1 µM).
The remaining binding of N[C@@H]1CCN(c2nccc(-c3cnn4ncccc34)n2)C1 is reported as 97% (binding; 1 µM).
For COc1cc(-c2cn(C3CCc4c(F)cccc4N(CC(F)(F)F)C3=O)nn2)ccc1-n1cnc(C)c1 (stereo not shown), the remaining binding was 100% (cell-free assay; competition with immobilised ligand; 1 µM).
For CNC(=O)[C@@H]1CC[C@@H](n2c(-c3ccc4cnccc4c3)nc3ccc(C(=O)NCc4cccc(C(N)=O)c4)cc32)C1, the remaining binding was 85% (binding; competition with immobilised ligand; 1 µM).
